Assay results as given in ChEMBL document CHEMBL5149972, “Novel Antimalarial Tetrazoles and Amides Active against the Hemoglobin Degradation Pathway in Plasmodium falciparum” (J Med Chem, 2021).

Experiments:
HepG2 = assay: Cytotoxicity against human HepG2 cells assessed as reduction in cell viability incubated for 72 hrs by CellTiter-Glo assay; assay type: toxicity, cell-based; details: hepg2, 72 h
Plasmodium falciparum [1] = assay: Antiplasmodial activity against asexual blood stage Plasmodium falciparum 3D7 infected in human RBC assessed as parasite growth inhibition incubated for 72 hrs by SYBR Green dye based fluorescence assay; assay type: functional, organism-based
How it was run: (§1)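 Blood-stage cultures at 2% hematocrit, human O+ RBCs, RPMI 1640 + 25 mM HEPES, 0.5% Albumax-I, 23 mM bicarbonate, 92 μM hypoxanthine. Start at 0.5% parasitemia; 72 h at 37°C, 5% CO₂; freeze-thaw, then SYBR Green in saponin/Triton lysis buffer, 4 h RT dark; fluorescence ex 485/em 535 nm. 10-point curves, technical duplicates or triplicates, final 0.5% DMSO; four-parameter fit gives EC₅₀; mean ± std dev of biological replicates.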

Plasmodium falciparum [2] = assay: Antiplasmodial activity against drug resistant Plasmodium falciparum Dd2 infected in human RBC assessed as parasite growth inhibition incubated for 72 hrs by SYBR Green dye based fluorescence assay; assay type: functional, organism-based; how it was run: as §1
[3] = Plasmodium falciparum, 3D7, Erythrocyte, 72 h
[4] = Plasmodium falciparum, Dd2, Erythrocyte, 72 h

SMILES	CC50 (HepG2)	EC50 (Plasmodium falciparum [1]; [3])	EC50 (Plasmodium falciparum [2]; [4])	EC50 (Plasmodium falciparum [2]; rbc)	EC50 (Plasmodium falciparum [1]; rbc)
CCc1ccccc1N(C)C(=O)C(c1cncnc1)N(Cc1cccc(C(F)(F)F)c1)C1CC1 (racemic)	> 25000 nM	240 nM	570 nM	–	–
Cc1ccccc1-n1nnnc1C(c1cccnc1)N(C)Cc1cc(C(F)(F)F)ccc1F (racemic)	–	1000 nM	2500 nM	–	–
COc1ccc(C(F)(F)F)cc1CN(C)C(c1cccnc1)c1nnnn1-c1ccccc1C (racemic)	–	1300 nM	–	3700 nM	–
COc1ccccc1CN(C)C(c1ccccc1)c1nnnn1-c1ccccc1C (racemic)	–	9700 nM	10000 nM	–	–
Cc1ccccc1-n1nnnc1C(c1cccnc1)N(Cc1cc(C(F)(F)F)ccc1F)C1CC1 (racemic)	–	600 nM	670 nM	–	–
Cc1ccccc1-n1nnnc1C(c1cncnc1)N(Cc1ccc(F)c(C(F)(F)F)c1)C1CC1 (racemic)	–	470 nM	680 nM	–	–
CCCN(C(c1cncnc1)c1nnnn1-c1ccccc1C)C1(c2cccc(C(F)(F)F)c2)CC1 (racemic)	–	310 nM	520 nM	–	–
CN(C(=O)C(c1cncnc1)N(Cc1cccc(C(F)(F)F)c1)C1CC1)c1ccccc1 (racemic)	> 30000 nM	720 nM	2000 nM	–	–
COc1ccc(C(F)(F)F)cc1CN(C)C(c1ccccc1)c1nnnn1-c1ccccc1C (racemic)	–	1700 nM	3700 nM	–	–
CN(Cc1cc(C(F)(F)F)ccc1F)C(c1cccnc1)c1nnnn1C1CCCCC1 (racemic)	–	1700 nM	2600 nM	–	–
Cc1ccccc1N(C)C(=O)C(c1cccnc1)N(Cc1cccc(OC(F)(F)F)c1)C1CC1 (racemic)	> 30000 nM	320 nM	520 nM	–	–
Cc1ccccc1-n1nnnc1C(C1CC1)N(Cc1cccc(C(F)(F)F)c1)C1CC1 (racemic)	–	4700 nM	3200 nM	–	–
Cc1ncccc1C(c1nnnn1C1CC1)N(C1CC1)C1(c2cccc(C(F)(F)F)c2)CC1 (racemic)	> 30000 nM	14000 nM	16000 nM	–	–
FC(F)(F)c1cccc(CN(C2CC2)C(c2cccnc2)c2nnnn2C2CC2)c1 (racemic)	–	1500 nM	3000 nM	–	–
Cc1ccccc1N(C)C(=O)C(c1cccnc1)N(Cc1cccc(SC(F)(F)F)c1)C1CC1 (racemic)	> 30000 nM	310 nM	390 nM	–	–
CCCN(C(c1cccnc1)c1nnnn1-c1ccccc1C)C1(c2cccc(C(F)(F)F)c2)CC1 (racemic)	10000 nM	230 nM	410 nM	–	–
Cc1ccccc1N(C)C(=O)C(c1cncnc1)N(Cc1cccc(OC(F)(F)F)c1)C1CC1 (racemic)	> 30000 nM	240 nM	590 nM	–	–
Cc1ccccc1-n1nnnc1C(c1cncnc1)N(Cc1cccc(C(F)(F)F)c1F)C1CC1 (racemic)	–	470 nM	710 nM	–	–
Cc1ccccc1N(C)C(=O)C(c1cncnc1)N(Cc1cccc(SC(F)(F)F)c1)C1CC1 (racemic)	> 30000 nM	260 nM	1000 nM	–	–
CCc1ccccc1N(C)C(=O)C(c1cccnc1)N(Cc1cccc(C(F)(F)F)c1)C1CC1 (racemic)	> 20000 nM	190 nM	480 nM	–	–
COc1ccc(C(F)(F)F)cc1CN(C)C(c1cccnc1)c1nnnn1-c1ccccc1C (single isomer, unassigned; (+))	–	–	–	2500 nM	1500 nM
Cc1ccccc1-n1nnnc1C(c1cncnc1)N(Cc1cc(F)cc(C(F)(F)F)c1)C1CC1 (single isomer, unassigned; (+))	–	–	–	2500 nM	350 nM
COc1ccc(Br)cc1CN(C)C(c1ccccc1)c1nnnn1-c1ccccc1C (single isomer, unassigned; (+))	–	–	–	3000 nM	1500 nM
COc1ccc(C(F)(F)F)cc1CN(C)C(c1cccnc1)c1nnnn1-c1ccccc1C (single isomer, unassigned; (-))	–	–	–	1700 nM	–
COc1ccc(Br)cc1CN(C)C(c1ccccc1)c1nnnn1-c1ccccc1C (single isomer, unassigned; (-))	–	–	–	4000 nM	4400 nM
